Screening data (PubChem)
A selection: hits, their analogues and other compounds. The true share with any hit is near 12%.
WT yeast gro inh: growth inhibition of WT yeast, mitochondrial fusion screen; mitochondrial fusion phenotypic screen, WT strain; inhibition, % at 10 µM; 190,000 compounds, 2.1% hits; in the data active means inhibition above about 58%; tested in S. cerevisiae
KCC2 mod: modulates chloride dependent transport by human KCC2; B-score of Tl+ flux slope (higher = more flux/activation; lower = inhibition) at 10 µM; 190,000 compounds, 2.2% hits; AID 1456; KCC2 cells, thallium flux FluoZin-2 fluorescence;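 active means thallium flux slope and its plate-corrected score both differing from the plate sample mean at a set confidence after two filtering rounds, in either direction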;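 further: slope of fluorescence scaled to starting intensity during 10 to 20 s after thallium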
Lmaj promast: Leishmania major promastigote growth inhibition; inhibition, % at 10 µM; 200,000 compounds, 9% hits; Leishmania major promastigotes, resazurin fluorescence viability; AID 1063; in the data active means inhibition above about 50%;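 further: promastigotes grown with compound for 44 hours at 28 °C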
ROMK mod: modulates human ROMK potassium channel activity; P48048; Tet-inducible ROMK, thallium flux fluorescence; actives lie on both sides; B-score at 10 µM; 130,000 compounds, 2% hits; AID 1918;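 active means signal ratio slope over the read window, or its plate-corrected B-score, at least 3 SD from the plate mean, either direction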;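 further: B-score of the F/F0 ratio slope over 7 to 12 s after thallium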
Target sequence (P48048 whole entry, looked up): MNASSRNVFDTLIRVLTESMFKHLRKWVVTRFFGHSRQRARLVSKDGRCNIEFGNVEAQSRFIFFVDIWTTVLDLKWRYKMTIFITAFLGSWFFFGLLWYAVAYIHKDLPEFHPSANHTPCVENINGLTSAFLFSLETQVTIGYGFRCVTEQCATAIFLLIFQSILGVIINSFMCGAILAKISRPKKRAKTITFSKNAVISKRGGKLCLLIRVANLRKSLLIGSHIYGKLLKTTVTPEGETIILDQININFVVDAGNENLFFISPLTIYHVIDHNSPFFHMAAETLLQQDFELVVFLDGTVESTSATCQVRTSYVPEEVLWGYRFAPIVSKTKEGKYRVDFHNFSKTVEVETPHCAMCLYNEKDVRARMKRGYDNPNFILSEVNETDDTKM
Diaph act CS: diaphorase activation or chemical reduction counter-screen; activation factor at 20 µM; Diaphorase/resazurin coupled assay, resorufin fluorescence, 16 min; hits give high values; 1 = vehicle wells, 0 = NADH-free wells; 190,000 compounds, 0.005% hits; AID 1229;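 active means diaphorase activity raised at least twofold by the compound at 20 µM; inactive means activation factor below 2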
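Assay system: Purified diaphorase enzyme from Clostridium kluyveri | Amount: Enzyme 0.07 U/mL final | Dosing: Compound 20 µM once, DMSO 1% | Timing: 16 min reaction at room temperature | Detection: Fluorescence, excitation 544 nm and emission 590 nm | Evaluation: Higher resorufin formation from activation or reduction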
Diaph inh CS: diaphorase inhibition or chemical oxidation counter-screen; inhibition, % at 20 µM; 190,000 compounds, 0.69% hits; diaphorase resazurin-to-resorufin fluorescence, NADH, 16 min; bacterial (C. kluyveri) enzyme, not human;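 active means primary screen inhibition at 20 µM above a set limit, cut at about 50% in these data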
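controls = No-NADH positive control and DMSO neutral control | system = Clostridium kluyveri diaphorase enzyme | timing = reaction incubation of 16 min at room temperature | signal = resorufin fluorescence 544/590 nm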
Of the large screens only hits and unclear results are named; the others gave an inactive call.

CC(C)CC(CO)N1CCN(C(=O)c2cccc(C(F)(F)F)c2)CCC1=O (stereo not drawn)	none
CCOc1ccc(NC2=C(Cl)C(=O)N(Cc3ccccc3)C2=O)cc1	none (no result: KCC2 mod, ROMK mod)
COc1ccc(N2CCN(Cc3nc4cc(Cl)ccc4c(=O)[nH]3)CC2)cc1	none
CCOC(=O)N1C(=O)C2(CCCCC2)N(c2ccccc2Cl)C1=S	WT yeast gro inh 77
COc1ccc(C)cc1NC(=O)C(=O)NCc1ccncc1	none (no result: ROMK mod)
Cc1nc2ccc(NC(=O)c3cccc(S(=O)(=O)N(C)c4ccccc4)c3)cc2s1	Lmaj promast 99
Cc1cc(-c2c(C)[nH]n(-c3ccccc3)c2=O)n[nH]1	none
Cc1ccc(NC(=S)NCCC(c2ccccc2)c2ccccc2)c(C)c1	WT yeast gro inh 65.1, Lmaj promast 65.8 (no result: ROMK mod)
O=C1c2ccccc2C(=O)c2c1ncn2-c1ccccc1	Lmaj promast 55
Cc1ccccc1NC(=S)NCCC(c1ccccc1)c1ccccc1	WT yeast gro inh 78.8 (no result: ROMK mod)
COc1c(C)cc(C(=O)C2CCCN(C(=O)c3snnc3C)C2)cc1C (stereo not drawn)	none
COc1ccc(C(=O)C(C)N(C(=O)c2ccc(Cl)cc2Cl)N2C(=O)C3C4C=CC(C4)C3C2=O)cc1 (stereo not drawn)	Lmaj promast 90 (no result: ROMK mod)
Cc1nc(SCc2ccc(C(=O)O)cc2)c2c(C)c(C)sc2n1	none (no result: WT yeast gro inh, Lmaj promast, Diaph act CS, Diaph inh CS)
COc1cc(OC)c(NC(=S)Nc2cc(Cl)cc(Cl)c2)cc1Cl	WT yeast gro inh 83 (no result: ROMK mod)
S=c1[nH]nc(-c2ccco2)n1/N=C/c1cccc(Cl)c1Cl	KCC2 mod 49
O=C(NC(=O)c1ccccc1O)c1ccc2c(c1)CCO2	none (no result: WT yeast gro inh, Lmaj promast, ROMK mod, Diaph act CS, Diaph inh CS)
Cc1ccc(CCNC(=O)C2CC(c3ccc(C(F)(F)F)cc3)=NO2)cc1 (stereo not drawn)	none (no result: WT yeast gro inh, Lmaj promast, ROMK mod, Diaph act CS, Diaph inh CS)
Cc1c(C(=O)Nc2ccc(F)cc2)oc2ccc(S(=O)(=O)N3CCC4(CC3)OCCO4)cc12	none
CCOC(=O)N/N=C(C)/C=C/c1ccco1	Lmaj promast 84
CCOC(=O)Cc1csc(NC(=S)NC(=O)c2ccccc2)n1	KCC2 mod 52
Cc1ccsc1C(=O)NCCC(c1ccccc1)c1ccccc1	WT yeast gro inh 67.1 (no result: ROMK mod)
CC(=O)c1c(C)[nH]c(C(=O)OCC(=O)N2c3ccccc3NC(=O)C2(C)C)c1C	Lmaj promast 56
CCN(CC)S(=O)(=O)c1ccc(OC)c(NC(=O)c2cc([N+](=O)[O-])ccc2Cl)c1	none (no result: ROMK mod)
COc1ccc(NS(=O)(=O)c2cc(NC(=O)c3cnc(C)cn3)ccc2N2CCCCC2)cc1	none
Cc1ccccc1Nc1c(-c2ccncc2)nc2ccc(Cl)cn12	Lmaj promast 75
CN1C(=O)C(O)(CC(=O)c2ccccc2O)c2cc(Br)ccc21 (stereo not drawn)	none (no result: ROMK mod)
CCCc1cc(NCC2CCCO2)n2c(nc3ccccc32)c1C#N (stereo not drawn)	Lmaj promast 78
O=C(Nc1ccccc1)N1CCN(Cc2ccc3c(c2)OCO3)CC1	none (no result: ROMK mod)
CCCCOC(=O)C1=C(C)Nc2ncnn2C1c1ccc(OC)c(OC)c1 (stereo not drawn)	Lmaj promast 75.2 (no result: ROMK mod)
CCOc1cc(CNc2ccc(N(C)C)cc2)cc(Br)c1OCC(=O)NC(C)(C)C	Lmaj promast 101 (no result: KCC2 mod, ROMK mod)
COCCn1c(C)cc(C(=O)CSc2cc(C)c3ccccc3n2)c1C	none (no result: ROMK mod)
O=S(=O)(Nc1ccc(N=Nc2ccc(O)c3ccccc23)cc1)c1ccccc1	WT yeast gro inh 58.8, Lmaj promast 85.9
Cc1c(C)c2ccc(OS(C)(=O)=O)c(C)c2oc1=O	none
CN1/C(=C/C(=O)CSc2ccccc2C(=O)O)C(C)(C)c2ccccc21	none (no result: WT yeast gro inh, Lmaj promast, ROMK mod, Diaph act CS, Diaph inh CS)
Oc1ccc(-c2cn3cc(C(F)(F)F)ccc3n2)cc1	Lmaj promast 51 (no result: ROMK mod)
CCCCC(=O)Nc1ccc(NC(=O)c2ccc([N+](=O)[O-])cc2Cl)cc1OC	none
COc1ccc(C2CC(c3ccc(Br)cc3)=NN2C(=O)CSC2=NCCS2)cc1 (stereo not drawn)	none
